ChEMBL document CHEMBL3108706, “Design, synthesis, and biological activity of novel dicoumarol glucagon-like peptide 1 conjugates” (J Med Chem, 2013)

Tests used:
[1] = Half life in Sprague-Dawley rat plasma at 1000 ng/mL by LC-MS/MS analysis; assay type: ADME, cell-free
albumin = albumin (Homo sapiens, UniProt P02768); assay: Binding affinity to human serum albumin at 100 ug/mL after 3 hrs relative to control; assay type: ADME; conditions: read-out: PB (converted)
Method in brief: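 Peptide at 100 μg/mL in PBS (50 μL) was incubated with HSA-conjugated Sepharose resin for 3 h at 25 °C, then centrifuged (1000 rpm, 10 min). Unbound peptide in the supernatant was quantified by micro BCA assay. Nonspecific adsorption was corrected with NHS-inactivated, albumin-free resin.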

[2] = target: Glucagon-like peptide 1 receptor (Homo sapiens, UniProt P43220); assay: Activation of human GLP-1 receptor overexpressed in HEK293 cells assessed as cAMP accumulation after 20 mins by HTRF assay; assay type: functional, cell-based
Sequence of Glucagon-like peptide 1 receptor (P43220 whole entry): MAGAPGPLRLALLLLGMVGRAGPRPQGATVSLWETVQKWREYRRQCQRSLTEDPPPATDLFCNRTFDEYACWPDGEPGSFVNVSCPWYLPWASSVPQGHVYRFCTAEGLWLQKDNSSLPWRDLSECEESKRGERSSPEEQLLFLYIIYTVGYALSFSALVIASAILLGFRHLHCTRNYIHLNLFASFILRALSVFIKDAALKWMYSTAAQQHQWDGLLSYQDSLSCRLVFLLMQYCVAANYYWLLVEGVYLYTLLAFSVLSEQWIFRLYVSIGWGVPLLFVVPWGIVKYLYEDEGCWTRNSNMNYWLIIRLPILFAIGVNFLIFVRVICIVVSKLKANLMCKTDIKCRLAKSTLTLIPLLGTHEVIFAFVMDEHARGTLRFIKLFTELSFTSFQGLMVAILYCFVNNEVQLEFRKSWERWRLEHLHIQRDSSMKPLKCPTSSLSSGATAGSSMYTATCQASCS

Sequence of albumin (P02768 whole entry): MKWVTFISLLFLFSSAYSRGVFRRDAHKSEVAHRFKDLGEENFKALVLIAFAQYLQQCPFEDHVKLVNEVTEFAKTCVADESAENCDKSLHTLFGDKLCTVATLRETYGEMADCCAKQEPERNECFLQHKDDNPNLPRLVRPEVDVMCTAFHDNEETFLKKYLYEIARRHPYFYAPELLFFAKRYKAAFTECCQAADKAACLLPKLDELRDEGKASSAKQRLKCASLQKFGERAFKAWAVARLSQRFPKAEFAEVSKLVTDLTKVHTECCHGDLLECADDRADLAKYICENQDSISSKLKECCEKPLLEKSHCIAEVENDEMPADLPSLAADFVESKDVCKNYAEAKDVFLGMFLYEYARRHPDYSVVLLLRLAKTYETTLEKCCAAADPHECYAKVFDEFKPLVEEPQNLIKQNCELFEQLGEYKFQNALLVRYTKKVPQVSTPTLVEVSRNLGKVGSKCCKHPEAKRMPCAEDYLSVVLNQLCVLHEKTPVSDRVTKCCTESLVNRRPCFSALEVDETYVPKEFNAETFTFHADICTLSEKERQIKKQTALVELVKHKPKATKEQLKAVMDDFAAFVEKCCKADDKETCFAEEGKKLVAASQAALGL

Structure (SMILES)	half-life at 1000 ng/mL [1] [min]	fraction unbound at 3 h, 100 ug/mL (albumin)	EC50 [2] [pM]
CC[C@H](C)[C@H](NC(=O)[C@H](Cc1ccccc1)NC(=O)[C@H](CCC(=O)O)NC(=O)[C@H](CCCCN)NC(=O)[C@H](C)NC(=O)[C@H](C)NC(=O)[C@H](CCC(N)=O)NC(=O)CNC(=O)[C@H](CCC(=O)O)NC(=O)[C@H](CC(C)C)NC(=O)[C@H](Cc1ccc(O)cc1)NC(=O)[C@H](CO)NC(=O)[C@H](CO)NC(=O)[C@@H](NC(=O)[C@H](CC(=O)O)NC(=O)[C@H](CO)NC(=O)[C@@H](NC(=O)[C@H](Cc1ccccc1)NC(=O)[C@@H](NC(=O)CNC(=O)[C@H](CCC(=O)O)NC(=O)CNC(=O)[C@@H](N)Cc1cnc[nH]1)[C@@H](C)O)[C@@H](C)O)C(C)C)C(=O)N[C@@H](C)C(=O)N[C@@H](Cc1c[nH]c2ccccc12)C(=O)N[C@@H](CC(C)C)C(=O)N[C@H](C(=O)N[C@@H](CSC1CC(=O)N(CCCCCC(=O)Nc2ccc(C(c3c(O)c4ccccc4oc3=O)c3c(O)c4ccccc4oc3=O)cc2)C1=O)C(=O)NCC(=O)N[C@@H](CCCNC(=N)N)C(N)=O)C(C)C (stereo partly specified)	1330	0.198	7.3
CC[C@H](C)[C@H](NC(=O)[C@H](Cc1ccccc1)NC(=O)[C@H](CCC(=O)O)NC(=O)[C@H](CCCCN)NC(=O)[C@H](C)NC(=O)[C@H](C)NC(=O)[C@H](CCC(N)=O)NC(=O)CNC(=O)[C@H](CCC(=O)O)NC(=O)[C@H](CC(C)C)NC(=O)[C@H](Cc1ccc(O)cc1)NC(=O)[C@H](CO)NC(=O)[C@H](CSC1CC(=O)N(CCC(=O)Nc2ccc(C(c3c(O)c4ccccc4oc3=O)c3c(O)c4ccccc4oc3=O)cc2)C1=O)NC(=O)[C@@H](NC(=O)[C@H](CC(=O)O)NC(=O)[C@H](CO)NC(=O)[C@@H](NC(=O)[C@H](Cc1ccccc1)NC(=O)[C@@H](NC(=O)CNC(=O)[C@H](CCC(=O)O)NC(=O)CNC(=O)[C@@H](N)Cc1cnc[nH]1)[C@@H](C)O)[C@@H](C)O)C(C)C)C(=O)N[C@@H](C)C(=O)N[C@@H](Cc1c[nH]c2ccccc12)C(=O)N[C@@H](CC(C)C)C(=O)N[C@H](C(=O)N[C@@H](CCCCN)C(=O)NCC(=O)N[C@@H](CCCNC(=N)N)C(N)=O)C(C)C (stereo partly specified)	816	0.31	26.1
CC[C@H](C)[C@H](NC(=O)[C@H](Cc1ccccc1)NC(=O)[C@H](CCC(=O)O)NC(=O)[C@H](CCCCN)NC(=O)[C@H](C)NC(=O)[C@H](C)NC(=O)[C@H](CCC(N)=O)NC(=O)CNC(=O)[C@H](CCC(=O)O)NC(=O)[C@H](CC(C)C)NC(=O)[C@H](Cc1ccc(O)cc1)NC(=O)[C@H](CO)NC(=O)[C@H](CO)NC(=O)[C@@H](NC(=O)[C@H](CC(=O)O)NC(=O)[C@H](CO)NC(=O)[C@@H](NC(=O)[C@H](Cc1ccccc1)NC(=O)[C@@H](NC(=O)CNC(=O)[C@H](CCC(=O)O)NC(=O)CNC(=O)[C@@H](N)Cc1cnc[nH]1)[C@@H](C)O)[C@@H](C)O)C(C)C)C(=O)N[C@@H](C)C(=O)N[C@@H](Cc1c[nH]c2ccccc12)C(=O)N[C@@H](CC(C)C)C(=O)N[C@H](C(=O)N[C@@H](CSC1CC(=O)N(CCC(=O)Nc2ccc(C(c3c(O)c4ccccc4oc3=O)c3c(O)c4ccccc4oc3=O)cc2)C1=O)C(=O)NCC(=O)N[C@@H](CCCNC(=N)N)C(N)=O)C(C)C (stereo partly specified)	1160	0.273	6.5
CC[C@H](C)[C@H](NC(=O)[C@H](Cc1ccccc1)NC(=O)[C@H](CCC(=O)O)NC(=O)[C@H](CCCCN)NC(=O)[C@H](C)NC(=O)[C@H](C)NC(=O)[C@H](CCC(N)=O)NC(=O)CNC(=O)[C@H](CCC(=O)O)NC(=O)[C@H](CC(C)C)NC(=O)[C@H](Cc1ccc(O)cc1)NC(=O)[C@H](CO)NC(=O)[C@H](CO)NC(=O)[C@@H](NC(=O)[C@H](CC(=O)O)NC(=O)[C@H](CO)NC(=O)[C@@H](NC(=O)[C@H](Cc1ccccc1)NC(=O)[C@@H](NC(=O)CNC(=O)[C@H](CCC(=O)O)NC(=O)CNC(=O)[C@@H](N)Cc1cnc[nH]1)[C@@H](C)O)[C@@H](C)O)C(C)C)C(=O)N[C@@H](C)C(=O)N[C@@H](Cc1c[nH]c2ccccc12)C(=O)N[C@@H](CC(C)C)C(=O)N[C@H](C(=O)N[C@@H](CCCCN)C(=O)NCC(=O)N[C@@H](CCCNC(=N)N)C(=O)N[C@@H](CSC1CC(=O)N(CCC(=O)Nc2ccc(C(c3c(O)c4ccccc4oc3=O)c3c(O)c4ccccc4oc3=O)cc2)C1=O)C(N)=O)C(C)C (stereo partly specified)	582	0.332	3
CC[C@H](C)[C@H](NC(=O)[C@H](Cc1ccccc1)NC(=O)[C@H](CCC(=O)O)NC(=O)[C@H](CCCCN)NC(=O)[C@H](C)NC(=O)[C@H](C)NC(=O)[C@H](CCC(N)=O)NC(=O)CNC(=O)[C@H](CCC(=O)O)NC(=O)[C@H](CC(C)C)NC(=O)[C@H](Cc1ccc(O)cc1)NC(=O)[C@H](CO)NC(=O)[C@H](CS)NC(=O)[C@@H](NC(=O)[C@H](CC(=O)O)NC(=O)[C@H](CO)NC(=O)[C@@H](NC(=O)[C@H](Cc1ccccc1)NC(=O)[C@@H](NC(=O)CNC(=O)[C@H](CCC(=O)O)NC(=O)CNC(=O)[C@@H](N)Cc1cnc[nH]1)[C@@H](C)O)[C@@H](C)O)C(C)C)C(=O)N[C@@H](C)C(=O)N[C@@H](Cc1c[nH]c2ccccc12)C(=O)N[C@@H](CC(C)C)C(=O)N[C@H](C(=O)N[C@@H](CCCCN)C(=O)NCC(=O)N[C@@H](CCCNC(=N)N)C(N)=O)C(C)C	66	0.922	6.4
CC[C@H](C)[C@H](NC(=O)[C@H](Cc1ccccc1)NC(=O)[C@H](CCC(=O)O)NC(=O)[C@H](CCCCN)NC(=O)[C@H](C)NC(=O)[C@H](C)NC(=O)[C@H](CCC(N)=O)NC(=O)CNC(=O)[C@H](CCC(=O)O)NC(=O)[C@H](CC(C)C)NC(=O)[C@H](Cc1ccc(O)cc1)NC(=O)[C@H](CO)NC(=O)[C@H](CO)NC(=O)[C@@H](NC(=O)[C@H](CC(=O)O)NC(=O)[C@H](CO)NC(=O)[C@@H](NC(=O)[C@H](Cc1ccccc1)NC(=O)[C@@H](NC(=O)CNC(=O)[C@H](CCC(=O)O)NC(=O)CNC(=O)[C@@H](N)Cc1cnc[nH]1)[C@@H](C)O)[C@@H](C)O)C(C)C)C(=O)N[C@@H](C)C(=O)N[C@@H](Cc1c[nH]c2ccccc12)C(=O)N[C@@H](CC(C)C)C(=O)N[C@H](C(=O)N[C@@H](CCCCN)C(=O)NCC(=O)N[C@@H](CCCNC(=N)N)C(=O)N[C@@H](CSC1CC(=O)N(CCCCCC(=O)Nc2ccc(C(c3c(O)c4ccccc4oc3=O)c3c(O)c4ccccc4oc3=O)cc2)C1=O)C(N)=O)C(C)C (stereo partly specified)	1120	0.248	3.2
CC[C@H](C)[C@H](NC(=O)[C@H](Cc1ccccc1)NC(=O)[C@H](CCC(=O)O)NC(=O)[C@H](CCCCN)NC(=O)[C@H](C)NC(=O)[C@H](C)NC(=O)[C@H](CCC(N)=O)NC(=O)CNC(=O)[C@H](CCC(=O)O)NC(=O)[C@H](CC(C)C)NC(=O)[C@H](Cc1ccc(O)cc1)NC(=O)[C@H](CO)NC(=O)[C@H](CO)NC(=O)[C@@H](NC(=O)[C@H](CC(=O)O)NC(=O)[C@H](CO)NC(=O)[C@@H](NC(=O)[C@H](Cc1ccccc1)NC(=O)[C@@H](NC(=O)CNC(=O)[C@H](CCC(=O)O)NC(=O)CNC(=O)[C@@H](N)Cc1cnc[nH]1)[C@@H](C)O)[C@@H](C)O)C(C)C)C(=O)N[C@@H](C)C(=O)N[C@@H](Cc1c[nH]c2ccccc12)C(=O)N[C@@H](CC(C)C)C(=O)N[C@H](C(=O)N[C@@H](CS)C(=O)NCC(=O)N[C@@H](CCCNC(=N)N)C(N)=O)C(C)C	36	0.939	4.9
CC[C@H](C)[C@H](NC(=O)[C@H](Cc1ccccc1)NC(=O)[C@H](CCC(=O)O)NC(=O)[C@H](CCCCN)NC(=O)[C@H](C)NC(=O)[C@H](C)NC(=O)[C@H](CCC(N)=O)NC(=O)CNC(=O)[C@H](CCC(=O)O)NC(=O)[C@H](CC(C)C)NC(=O)[C@H](Cc1ccc(O)cc1)NC(=O)[C@H](CO)NC(=O)[C@H](CO)NC(=O)[C@@H](NC(=O)[C@H](CC(=O)O)NC(=O)[C@H](CO)NC(=O)[C@@H](NC(=O)[C@H](Cc1ccccc1)NC(=O)[C@@H](NC(=O)CNC(=O)[C@H](CCC(=O)O)NC(=O)CNC(=O)[C@@H](N)Cc1cnc[nH]1)[C@@H](C)O)[C@@H](C)O)C(C)C)C(=O)N[C@@H](C)C(=O)N[C@@H](Cc1c[nH]c2ccccc12)C(=O)N[C@@H](CC(C)C)C(=O)N[C@H](C(=O)N[C@@H](CSC1CC(=O)N(CCCCCCCCCCCC(=O)Nc2ccc(C(c3c(O)c4ccccc4oc3=O)c3c(O)c4ccccc4oc3=O)cc2)C1=O)C(=O)NCC(=O)N[C@@H](CCCNC(=N)N)C(N)=O)C(C)C (stereo partly specified)	2320	0.168	18.1
CC[C@H](C)[C@H](NC(=O)[C@H](Cc1ccccc1)NC(=O)[C@H](CCC(=O)O)NC(=O)[C@H](CCCCN)NC(=O)[C@H](C)NC(=O)[C@H](C)NC(=O)[C@H](CCC(N)=O)NC(=O)CNC(=O)[C@H](CCC(=O)O)NC(=O)[C@H](CC(C)C)NC(=O)[C@H](Cc1ccc(O)cc1)NC(=O)[C@H](CO)NC(=O)[C@H](CO)NC(=O)[C@@H](NC(=O)[C@H](CC(=O)O)NC(=O)[C@H](CO)NC(=O)[C@@H](NC(=O)[C@H](Cc1ccccc1)NC(=O)[C@@H](NC(=O)CNC(=O)[C@H](CCC(=O)O)NC(=O)CNC(=O)[C@@H](N)Cc1cnc[nH]1)[C@@H](C)O)[C@@H](C)O)C(C)C)C(=O)N[C@@H](C)C(=O)N[C@@H](Cc1c[nH]c2ccccc12)C(=O)N[C@@H](CC(C)C)C(=O)N[C@H](C(=O)N[C@@H](CCCCN)C(=O)NCC(=O)N[C@@H](CCCNC(=N)N)C(N)=O)C(C)C	48	0.937	–
